# From ChEMBL document CHEMBL1671817, “Synthesis of cationic antimicrobial β(2,2)-amino acid derivatives with potential for oral administration” (J Med Chem, 2011)
# Active and inactive are the calls of the source. The rule behind the calls is not given here.
# Tests used:
# [1] = Therapeutic index, ratio of EC50 for human RBC hemolytic activity to MIC for methicillin-resistant Staphylococcus epidermidis ATCC 27626; conditions: human red blood cells (RBC), read-out: TI
# How it was run: (§1)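 Index taken as hemolytic EC50 divided by MIC for each strain. Hemolysis: human RBCs from heparinized blood, washed with 37 °C PBS, diluted to 10% hematocrit. Cells exposed at 1% v/v final to compound in PBS at 1–1000 μg/mL for 1 h at 37 °C with agitation. Hemoglobin read by supernatant A405 against PBS and 0.1% Triton X-100 controls. MICs in duplicate at 0.5–200 μg/mL.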
# [2] = test system: Staphylococcus epidermidis; experiment: Antimicrobial activity against methicillin-resistant Staphylococcus epidermidis ATCC 27626; format: functional
# How it was run: (§2)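 MIC screen run at a contract lab. Each compound, as its ditrifluoroacetate salt, tested in duplicate at 200, 100, 50, 35, 15, 10, 5, 2.5, 1 and 0.5 μg/mL. Molar values calculated from the salt form. Gentamicin used as positive control.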
# Staphylococcus aureus [3] = experiment: Antimicrobial activity against Staphylococcus aureus ATCC 25923; format: functional
# Escherichia coli = experiment: Antimicrobial activity against Escherichia coli ATCC 25922; format: functional
# [4] = Therapeutic index, ratio of EC50 for human RBC hemolytic activity to MIC for Escherichia coli ATCC 25922; conditions: human red blood cells (RBC), read-out: TI; how it was run: as §1
# [5] = Therapeutic index, ratio of EC50 for human RBC hemolytic activity to MIC for Pseudomonas aeruginosa ATCC 27853; conditions: human red blood cells (RBC), read-out: TI; how it was run: as §1
# [6] = Hemolytic activity against human RBC assessed as hemoglobin release after 1 hr; format: ADME, cell-based; conditions: Erythrocyte
# How it was run: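 Heparinized human blood freed of plasma by centrifugation, washed three times in 37 °C PBS, diluted to 10% hematocrit and added to compound in PBS (1–1000 μg/mL) to 1% v/v erythrocytes. PBS negative, 0.1% v/v Triton X-100 positive control.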
# Staphylococcus aureus [7] = experiment: Antimicrobial activity against methicillin-resistant Staphylococcus aureus ATCC 33591; format: functional; how it was run: as §2
# [8] = Therapeutic index, ratio of EC50 for human RBC hemolytic activity to MIC for Staphylococcus aureus ATCC 25923; conditions: human red blood cells (RBC), read-out: TI; how it was run: as §1
# [9] = Therapeutic index, ratio of EC50 for human RBC hemolytic activity to MIC for methicillin-resistant Staphylococcus aureus ATCC 33591; conditions: human red blood cells (RBC), read-out: TI; how it was run: as §1
# Pseudomonas aeruginosa = experiment: Antimicrobial activity against Pseudomonas aeruginosa ATCC 27853; format: functional
# [10] = Permeability of the compound across phospholipid vesicle based barrier model at pH 7.4; format: ADME
# How it was run: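 Passive diffusion through phospholipid vesicle-based barriers (egg lipid extract, ~82% phosphatidylcholine) on filter inserts at room temperature. Donor in phosphate buffer pH 7.4, or pH 5.5 for a poorly soluble compound; acceptor always pH 7.4. Inserts moved to fresh acceptor wells; UV 230 nm at 1, 2, 3, 3.5, 4, 4.5, 5 h; barrier resistance checked afterwards.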
# Staphylococcus aureus [11] = experiment: Antimicrobial activity against Staphylococcus aureus assessed as cell wall mesosome structure and septum of bacteria at 234 uM after 2 hrs by transmission electron microscopy; format: functional, organism-based
# Staphylococcus aureus [12] = experiment: Antimicrobial activity against Staphylococcus aureus assessed as cell wall mesosome structure and septum of bacteria at 117 uM after 3 hrs by transmission electron microscopy; format: functional, organism-based
Structure (SMILES),selectivity ratio [1],MIC [2] [µM],MIC (Staphylococcus aureus [3]) [µM],MIC (Escherichia coli) [µM],selectivity ratio [4],selectivity ratio [5],EC50 [6] [µM],MIC (Staphylococcus aureus [7]) [µM],selectivity ratio [8],selectivity ratio [9],MIC (Pseudomonas aeruginosa) [µM],permeability [10],Activity (Staphylococcus aureus [11]),Activity (Staphylococcus aureus [12])
CN(C)CCN1CCN(C(=O)C(CN)(Cc2ccc(C(C)(C)C)cc2)Cc2ccc(C(C)(C)C)cc2)CC1.O=C(O)C(F)(F)F.O=C(O)C(F)(F)F,26,13,13,13,26,1.3,337,13,26,26,255,–,–,–
NCCNC(=O)C(CN)(CCCc1ccccc1)CCCc1ccccc1.O=C(O)C(F)(F)F.O=C(O)C(F)(F)F,55,25,71,336,4.1,–,1380,59,19,23,–,–,–,–
CN1CCN(C(=O)C(CN)(Cc2ccc3ccccc3c2)Cc2ccc3ccccc3c2)CC1.O=C(O)C(F)(F)F.O=C(O)C(F)(F)F,20,15,15,22,14,–,303,7.4,20,41,–,permeable,–,–
CN(C)CCNC(=O)C(CN)(Cc1ccc2ccccc2c1)Cc1ccc2ccccc2c1.O=C(O)C(F)(F)F.O=C(O)C(F)(F)F,16,7.5,7.5,23,5.1,0.4,117,7.5,16,16,300,permeable,–,–
CN1CCN(C(=O)C(CN)(Cc2ccc(C(C)(C)C)cc2)Cc2ccc(C(C)(C)C)cc2)CC1.O=C(O)C(F)(F)F.O=C(O)C(F)(F)F,48,7.2,15,15,23,1.2,348,15,23,23,289,–,–,–
CC(C)(C)c1ccc(CC(CN)(Cc2ccc(C(C)(C)C)cc2)C(=O)NCCN)cc1.O=C(O)C(F)(F)F.O=C(O)C(F)(F)F,4.7,3.8,3.8,7.7,2.3,0.8,18,3.8,4.7,4.7,23,–,–,–
NCCNC(=O)C(CN)(Cc1ccc(C(F)(F)F)cc1)Cc1ccc(C(F)(F)F)cc1.O=C(O)C(F)(F)F.O=C(O)C(F)(F)F,28,15,15,52,8,–,425,7.4,28,57,–,–,–,–
CN(C)CCNC(=O)C(CN)(Cc1ccc(C(F)(F)F)cc1)Cc1ccc(C(F)(F)F)cc1.O=C(O)C(F)(F)F.O=C(O)C(F)(F)F,22,21,14,50,9.4,–,468,7.1,33,66,–,–,–,–
NCCNC(=O)C(CN)(Cc1ccc2ccccc2c1)Cc1ccc2ccccc2c1.O=C(O)C(F)(F)F.O=C(O)C(F)(F)F,117,3.9,3.9,24,19,8.3,457,7.8,117,59,55,–,Active,Active
CN(C)CCN1CCN(C(=O)C(CN)(CCCc2ccccc2)CCCc2ccccc2)CC1,–,72,289,289,–,–,–,72,–,–,–,–,–,–
CN(C)CCNC(=O)C(CN)(Cc1ccc(C(C)(C)C)cc1)Cc1ccc(C(C)(C)C)cc1.O=C(O)C(F)(F)F.O=C(O)C(F)(F)F,74,3.7,7.4,7.4,37,3.7,274,7.4,37,37,74,–,–,–
CN1CCN(C(=O)C(CN)(CCCc2ccccc2)CCCc2ccccc2)CC1,–,315,315,315,–,–,–,315,–,–,–,–,–,–
CN1CCN(C(=O)C(CN)(Cc2ccc(C(F)(F)F)cc2)Cc2ccc(C(F)(F)F)cc2)CC1.O=C(O)C(F)(F)F.O=C(O)C(F)(F)F,7.5,70,49,70,7.5,–,525,14,11,38,–,–,–,–
CN(C)CCNC(=O)C(CN)(CCCc1ccccc1)CCCc1ccccc1.O=C(O)C(F)(F)F.O=C(O)C(F)(F)F,9.1,56,56,160,3.2,–,507,56,9.1,9.1,–,–,–,–
CN(C)CCN1CCN(C(=O)C(CN)(Cc2ccc(C(F)(F)F)cc2)Cc2ccc(C(F)(F)F)cc2)CC1.O=C(O)C(F)(F)F.O=C(O)C(F)(F)F,17,65,45,129,8.6,–,1120,6.5,25,172,–,–,–,–
CN(C)CCN1CCN(C(=O)C(CN)(Cc2ccc3ccccc3c2)Cc2ccc3ccccc3c2)CC1.O=C(O)C(F)(F)F.O=C(O)C(F)(F)F,29,14,20,48,8.5,–,409,3.4,20,120,–,permeable,–,–
